Calls of active or inactive are those of the source. The rule behind the calls is not given here.
What was measured:
Candida albicans [1] = assay: Antimicrobial activity against Candida albicans ATCC 10231 assessed as zone of inhibition at 5230 uM incubated overnight at 37 degC; type: functional, organism-based
Escherichia coli [2] = assay: Antimicrobial activity against Escherichia coli ATCC 25922 assessed as zone of inhibition at 2862 uM incubated overnight at 37 degC; type: functional, organism-based
In short: (§1)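 Pure isolates screened against a panel of five bacteria and one fungus, each at a single concentration within 1639–5230 μM. A commercial antibiotic and antifungal agent were tested in parallel as references. Growth inhibition was recorded as the zone of inhibition.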

Staphylococcus aureus [3] = assay: Antimicrobial activity against Staphylococcus aureus ATCC 25923 assessed as zone of inhibition at 2862 uM incubated overnight at 37 degC; type: functional; details: read-out: IZ; in short: as §1
Staphylococcus aureus [4] = assay: Antimicrobial activity against methicillin-resistant Staphylococcus aureus 344/2-32 assessed as zone of inhibition at 2862 uM incubated overnight at 37 degC; type: functional; details: read-out: IZ
Pseudomonas aeruginosa [5] = assay: Antimicrobial activity against Pseudomonas aeruginosa ATCC 27853 assessed as zone of inhibition at 2862 uM incubated overnight at 37 degC; type: functional; details: read-out: IZ; in short: as §1
Streptococcus pyogenes [6] = assay: Antimicrobial activity against Streptococcus pyogenes 345/1 assessed as zone of inhibition at 2862 uM incubated overnight at 37 degC; type: functional; details: read-out: IZ; in short: as §1
Escherichia coli [7] = assay: Antimicrobial activity against Escherichia coli ATCC 25922 assessed as zone of inhibition at 3905 uM incubated overnight at 37 degC; type: functional, organism-based; in short: as §1
Staphylococcus aureus [8] = assay: Antimicrobial activity against Staphylococcus aureus ATCC 25923 assessed as zone of inhibition at 3905 uM incubated overnight at 37 degC; type: functional, organism-based; in short: as §1
Staphylococcus aureus [9] = assay: Antimicrobial activity against methicillin-resistant Staphylococcus aureus 344/2-32 assessed as zone of inhibition at 3905 uM incubated overnight at 37 degC; type: functional, organism-based
Pseudomonas aeruginosa [10] = assay: Antimicrobial activity against Pseudomonas aeruginosa ATCC 27853 assessed as zone of inhibition at 3905 uM incubated overnight at 37 degC; type: functional, organism-based; in short: as §1
Streptococcus pyogenes [11] = assay: Antimicrobial activity against Streptococcus pyogenes 345/1 assessed as zone of inhibition at 3905 uM incubated overnight at 37 degC; type: functional; details: read-out: IZ
Candida albicans [12] = assay: Antimicrobial activity against Candida albicans ATCC 10231 assessed as zone of inhibition at 3905 uM incubated overnight at 37 degC; type: functional, organism-based; in short: as §1
Escherichia coli [13] = assay: Antimicrobial activity against Escherichia coli ATCC 25922 assessed as zone of inhibition at 1639 uM incubated overnight at 37 degC; type: functional, organism-based; in short: as §1
Staphylococcus aureus [14] = assay: Antimicrobial activity against Staphylococcus aureus ATCC 25923 assessed as zone of inhibition at 1639 uM incubated overnight at 37 degC; type: functional, organism-based; in short: as §1
Staphylococcus aureus [15] = assay: Antimicrobial activity against methicillin-resistant Staphylococcus aureus 344/2-32 assessed as zone of inhibition at 1639 uM incubated overnight at 37 degC; type: functional, organism-based
Pseudomonas aeruginosa [16] = assay: Antimicrobial activity against Pseudomonas aeruginosa ATCC 27853 assessed as zone of inhibition at 1639 uM incubated overnight at 37 degC; type: functional, organism-based; in short: as §1
Streptococcus pyogenes [17] = assay: Antimicrobial activity against Streptococcus pyogenes 345/1 assessed as zone of inhibition at 1639 uM incubated overnight at 37 degC; type: functional, organism-based; in short: as §1
Candida albicans [18] = assay: Antimicrobial activity against Candida albicans ATCC 10231 assessed as zone of inhibition at 1639 uM incubated overnight at 37 degC; type: functional, organism-based; in short: as §1
Escherichia coli [19] = assay: Antimicrobial activity against Escherichia coli ATCC 25922 assessed as zone of inhibition at 2450 uM incubated overnight at 37 degC; type: functional, organism-based; in short: as §1
Staphylococcus aureus [20] = assay: Antimicrobial activity against Staphylococcus aureus ATCC 25923 assessed as zone of inhibition at 2450 uM incubated overnight at 37 degC; type: functional, organism-based; in short: as §1
Staphylococcus aureus [21] = assay: Antimicrobial activity against methicillin-resistant Staphylococcus aureus 344/2-32 assessed as zone of inhibition at 2450 uM incubated overnight at 37 degC; type: functional, organism-based
Pseudomonas aeruginosa [22] = assay: Antimicrobial activity against Pseudomonas aeruginosa ATCC 27853 assessed as zone of inhibition at 2450 uM incubated overnight at 37 degC; type: functional, organism-based; in short: as §1
Streptococcus pyogenes [23] = assay: Antimicrobial activity against Streptococcus pyogenes 345/1 assessed as zone of inhibition at 2450 uM incubated overnight at 37 degC; type: functional, organism-based; in short: as §1
Candida albicans [24] = assay: Antimicrobial activity against Candida albicans ATCC 10231 assessed as zone of inhibition at 2450 uM incubated overnight at 37 degC; type: functional, organism-based; in short: as §1
Escherichia coli [25] = assay: Antimicrobial activity against Escherichia coli ATCC 25922 assessed as zone of inhibition at 2762 uM incubated overnight at 37 degC; type: functional, organism-based; in short: as §1
Staphylococcus aureus [26] = assay: Antimicrobial activity against Staphylococcus aureus ATCC 25923 assessed as zone of inhibition at 2762 uM incubated overnight at 37 degC; type: functional; details: read-out: IZ; in short: as §1
Staphylococcus aureus [27] = assay: Antimicrobial activity against methicillin-resistant Staphylococcus aureus 344/2-32 assessed as zone of inhibition at 2762 uM incubated overnight at 37 degC; type: functional, organism-based
Pseudomonas aeruginosa [28] = assay: Antimicrobial activity against Pseudomonas aeruginosa ATCC 27853 assessed as zone of inhibition at 2762 uM incubated overnight at 37 degC; type: functional, organism-based; in short: as §1
Streptococcus pyogenes [29] = assay: Antimicrobial activity against Streptococcus pyogenes 345/1 assessed as zone of inhibition at 2762 uM incubated overnight at 37 degC; type: functional; details: read-out: IZ; in short: as §1
Candida albicans [30] = assay: Antimicrobial activity against Candida albicans ATCC 10231 assessed as zone of inhibition at 2762 uM incubated overnight at 37 degC; type: functional, organism-based; in short: as §1

COC(=O)Nc1nc2ccccc2[nH]1
inhibition zone (IZ) (Candida albicans [1]): inactive

CC1(C)S[C@@H]2[C@H](NC(=O)[C@H](N)c3ccccc3)C(=O)N2[C@H]1C(=O)O [AMPICILLIN]
inhibition zone (IZ) (Escherichia coli [2]): inactive
zone of inhibition at 2862 µM (Staphylococcus aureus [3]): 15 mm
zone of inhibition at 2862 µM (Staphylococcus aureus [4]): 3 mm
zone of inhibition at 2862 µM (Pseudomonas aeruginosa [5]): 2 mm
zone of inhibition at 2862 µM (Streptococcus pyogenes [6]): 20 mm

O=C1C(c2ccccc2)=Cc2cccc3cccc1c23
inhibition zone (IZ) (Escherichia coli [7]): inactive
inhibition zone (IZ) (Staphylococcus aureus [8]): inactive
inhibition zone (IZ) (Staphylococcus aureus [9]): inactive
inhibition zone (IZ) (Pseudomonas aeruginosa [10]): inactive
zone of inhibition at 3905 µM (Streptococcus pyogenes [11]): 2 mm
inhibition zone (IZ) (Candida albicans [12]): inactive

C[C@@H]1O[C@@H](OC[C@H]2O[C@@H](Oc3c(-c4ccc(O)c(O)c4)oc4cc(O)cc(O)c4c3=O)[C@H](O)[C@@H](O)[C@@H]2O)[C@H](O)[C@H](O)[C@H]1O
inhibition zone (IZ) (Escherichia coli [13]): inactive
inhibition zone (IZ) (Staphylococcus aureus [14]): inactive
inhibition zone (IZ) (Staphylococcus aureus [15]): inactive
inhibition zone (IZ) (Pseudomonas aeruginosa [16]): inactive
inhibition zone (IZ) (Streptococcus pyogenes [17]): inactive
inhibition zone (IZ) (Candida albicans [18]): inactive

COC(OC)c1cc(O)c2c(-c3cc(O)cc(O)c3)c(-c3ccc(O)cc3)oc2c1
inhibition zone (IZ) (Escherichia coli [19]): inactive
inhibition zone (IZ) (Staphylococcus aureus [20]): inactive
inhibition zone (IZ) (Staphylococcus aureus [21]): inactive
inhibition zone (IZ) (Pseudomonas aeruginosa [22]): inactive
inhibition zone (IZ) (Streptococcus pyogenes [23]): inactive
inhibition zone (IZ) (Candida albicans [24]): inactive

O=Cc1cc(O)c2c(-c3cc(O)cc(O)c3)c(-c3ccc(O)cc3)oc2c1
inhibition zone (IZ) (Escherichia coli [25]): inactive
zone of inhibition at 2762 µM (Staphylococcus aureus [26]): 1 mm
inhibition zone (IZ) (Staphylococcus aureus [27]): inactive
inhibition zone (IZ) (Pseudomonas aeruginosa [28]): inactive
zone of inhibition at 2762 µM (Streptococcus pyogenes [29]): 1 mm
inhibition zone (IZ) (Candida albicans [30]): inactive

— ChEMBL document CHEMBL3593182, “Phytochemical Investigation of the Constituents Derived from the Australian Plant Macropidia fuliginosa” (2015)
